Measurements gathered from unrelated publications.
Lines come from different studies, so protocols differ.
Target: Rhodopsin kinase GRK7 (GRK7, Homo sapiens, UniProt Q8WTQ7)
Sequence (Q8WTQ7 1-553, as in one of the studies): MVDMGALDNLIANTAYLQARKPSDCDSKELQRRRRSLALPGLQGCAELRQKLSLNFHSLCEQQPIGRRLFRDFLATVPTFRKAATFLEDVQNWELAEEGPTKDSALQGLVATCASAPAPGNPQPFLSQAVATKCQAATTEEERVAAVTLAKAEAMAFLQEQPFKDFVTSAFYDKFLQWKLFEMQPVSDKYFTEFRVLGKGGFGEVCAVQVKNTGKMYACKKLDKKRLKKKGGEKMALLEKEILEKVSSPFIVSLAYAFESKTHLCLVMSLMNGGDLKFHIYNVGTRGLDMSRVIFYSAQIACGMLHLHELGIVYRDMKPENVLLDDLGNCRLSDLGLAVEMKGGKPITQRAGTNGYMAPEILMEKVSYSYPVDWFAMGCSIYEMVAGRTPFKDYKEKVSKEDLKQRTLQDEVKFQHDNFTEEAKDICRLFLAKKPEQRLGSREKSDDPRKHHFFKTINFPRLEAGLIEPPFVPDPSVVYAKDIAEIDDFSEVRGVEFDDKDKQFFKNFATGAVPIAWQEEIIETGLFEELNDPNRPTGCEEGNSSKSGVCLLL

SMILES	effect on	mode	technique	concentration	measurement	value
Nc1ncc(-c2nc(N3CCOCC3)nc(N3CCOCC3)n2)c(C(F)F)n1	binding		competition with immobilised ligand	10 µM	remaining binding	67%
COc1ncccc1-c1cnn2ccc(N3CCN(C(=O)OC(C)C)CC3)nc12	binding		competition with immobilised ligand	1 µM	remaining binding	100%
CC(C)(C)c1cc(C=C(C#N)C#N)cc(Br)c1O	enzyme activity	inhibitor		0.5 µM	remaining activity	107%
Cn1cc(-c2cccc(N3CCc4c(sc5c4CC(C)(C)C5)C3=O)c2CO)cc(Nc2ccncn2)c1=O	enzyme activity	inhibitor		1 µM	inhibition	3%
N#CC1(c2ccccn2)CCN(Cc2cc(C(=O)O)c(=O)n3ccccc23)CC1	cell-free assay		competition with immobilised ligand	1 µM	remaining binding	77%
O=c1[nH]c2ccccc2n1C1CCN(Cc2ccc(-c3[nH]c4cc5ncnc5cc4nc3-c3ccccc3)cc2)CC1	cell-free assay			0.5 µM	remaining signal	98.5%
Cn1cncc1[C@@](O)(COc1ccc(C#N)cc1-c1ccc(OC(F)(F)F)cc1)c1ccc(C#N)cc1	cell-free assay		competition with immobilised ligand	1 µM	remaining binding	81%
Cn1cc(-c2cc(F)cc(N3CCn4c(cc5c4CCCC5)C3=O)c2CO)cc(Nc2ccc(N3CCN(C4COC4)CC3)cn2)c1=O	enzyme activity	inhibitor		0.1 µM	inhibition	2%
